Results collected from several papers.
Compare with care: the assays were run in different laboratories.
Target: Tyrosine-protein kinase receptor UFO (AXL, Homo sapiens, UniProt P30530)
Residues used in one study (P30530 1-894): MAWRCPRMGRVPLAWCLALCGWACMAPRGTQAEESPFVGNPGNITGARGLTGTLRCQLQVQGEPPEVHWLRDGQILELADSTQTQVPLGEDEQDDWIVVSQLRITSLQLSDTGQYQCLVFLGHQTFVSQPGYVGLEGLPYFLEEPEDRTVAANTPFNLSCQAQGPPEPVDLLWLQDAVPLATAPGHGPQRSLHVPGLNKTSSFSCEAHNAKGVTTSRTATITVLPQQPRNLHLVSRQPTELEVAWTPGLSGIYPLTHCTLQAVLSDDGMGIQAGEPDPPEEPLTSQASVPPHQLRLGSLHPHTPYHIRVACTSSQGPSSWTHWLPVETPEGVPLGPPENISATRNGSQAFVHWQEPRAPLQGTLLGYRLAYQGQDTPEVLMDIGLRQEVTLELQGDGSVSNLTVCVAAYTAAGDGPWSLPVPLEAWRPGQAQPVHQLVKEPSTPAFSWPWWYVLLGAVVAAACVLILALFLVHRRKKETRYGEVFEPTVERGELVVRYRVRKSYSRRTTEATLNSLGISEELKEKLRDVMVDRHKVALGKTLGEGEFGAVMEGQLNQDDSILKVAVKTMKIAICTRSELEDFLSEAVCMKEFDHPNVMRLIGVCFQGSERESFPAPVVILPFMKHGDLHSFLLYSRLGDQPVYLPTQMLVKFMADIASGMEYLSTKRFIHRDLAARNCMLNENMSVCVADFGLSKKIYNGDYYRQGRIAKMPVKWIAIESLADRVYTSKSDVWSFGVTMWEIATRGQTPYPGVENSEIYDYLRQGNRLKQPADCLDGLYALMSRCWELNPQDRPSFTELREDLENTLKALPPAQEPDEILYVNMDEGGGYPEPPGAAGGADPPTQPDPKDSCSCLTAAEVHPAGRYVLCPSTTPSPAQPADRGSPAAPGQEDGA

CC(C)(C)c1nc(-c2cccc(NS(=O)(=O)c3c(F)cccc3F)c2F)c(-c2ccnc(N)n2)s1  remaining activity (enzyme activity; inhibitor; radiometric; 1 µM): 75%
COc1cc2c(Nc3ccc(Br)cc3F)ncnc2cc1OCC1CCN(C)CC1  remaining signal (cell-free assay; 0.5 µM): 55%
CNCc1ccc(-c2cc(-c3nc(-c4ccc(S(=O)(=O)C(C)C)cc4)cnc3N)on2)cc1  inhibition (enzyme activity; inhibitor; 0.4 µM): 27%
Cc1cc(NC(=O)c2cccc3cc(-c4cccc5[nH]nc(N)c45)ccc23)ccc1F  activity vs control (enzyme activity; inhibitor; 0.1 µM): 113%
CCN(CC)CCNC(=O)c1c(C)[nH]c(/C=C2\C(=O)Nc3ccc(F)cc32)c1C  remaining activity (enzyme activity; inhibitor; 1 µM): 7%
Cc1ccc(C(=O)NCc2ccsc2)cc1C#Cc1cn(C(C)C)c2ncnc(N)c12  activity vs control (enzyme activity; inhibitor; 1 µM): 72%
CCN1CCN(Cc2ccc(NC(=O)c3ccc(C)c(Oc4ccnc5[nH]ccc45)c3)cc2C(F)(F)F)CC1  inhibition (target engagement in cells; inhibitor; chemoproteomics; A-375; 5 µM): -35.7%
CCN(CC)c1ccc(C2=NNC(=O)CC2C)cc1[N+](=O)[O-] (centres unmarked)  remaining activity (enzyme activity; inhibitor; 10 µM): 94%
CN([C@@H]1CCc2c(CC(=O)O)c3ccccc3n2C1)S(=O)(=O)c1ccc(F)cc1  remaining binding (cell-free assay; competition with immobilised ligand; 1 µM): 100%
COc1cc(Nc2c(C#N)cnc3cc(OCCCN4CCN(C)CC4)c(OC)cc23)c(Cl)cc1Cl  remaining signal (cell-free assay; 0.5 µM): 37.6%
CC1=C(C#N)[C@@H](c2ccc3[nH]nc(C)c3c2)C(C#N)=C(c2ccc(Cl)cc2)N1  remaining binding (cell-free assay; competition with immobilised ligand; 1 µM): 100%
CCN(CC)CCNC(=O)c1c(C)[nH]c(/C=C2\C(=O)Nc3ccc(F)cc32)c1C  inhibition (enzyme activity; inhibitor; 10 µM): 94%
Cc1nc(Cc2cccc(C(F)(F)F)c2)sc1-c1ccc(C(N)=O)nc1  remaining binding (binding; competition with immobilised ligand; 1 µM): 100%
O=C(Nc1cnn(-c2csc(C(=O)NC3COC3)c2)c1)Nc1c(F)cccc1Cl  remaining activity (enzyme activity; inhibitor; 5 µM): 73%
O=C(Nc1ccc(Oc2ccc(F)cc2)cc1)N1CCc2ncccc2[C@H]1c1ccc(F)cc1  remaining binding (cell-free assay; competition with immobilised ligand; 1 µM): 77%
COc1cc2nccc(Oc3ccc(NC(=S)NC(=O)c4ccccc4C)cc3)c2cc1OC  remaining activity (enzyme activity; inhibitor; 0.5 µM): 80.4%
Cc1cc(C)c(-n2ccn3nc(-c4cccnc4)cc23)cc1NC(=O)c1cc(C#N)cc(S(F)(F)(F)(F)F)c1  remaining binding (cell-free assay; competition with immobilised ligand; 0.1 µM): 80.5%
COc1cc(Cl)c(C(=O)N[C@@H](CN[C@H]2CC[C@@H](N)CC2)Cc2ccc(C#N)cc2)cc1-c1ccc(CN[C@H](C)c2ccc(C)cc2)o1  remaining activity (enzyme activity; inhibitor; 1 µM): 56%
CNCc1ccccc1-c1csc([C@H](C)Nc2nc(C)nc3cc(OC)c(OC)cc23)c1  remaining binding (cell-free assay; competition with immobilised ligand; 1 µM): 100%
COc1cc2nccc(Oc3ccc(NC(=O)c4c5n(n(-c6ccc(F)cc6)c4=O)CCCC5)cc3)c2cc1OC  inhibition (enzyme activity; inhibitor; 0.1 µM): 93%
O=c1c2ccccc2[nH]c(=S)n1CCN1CCC(=C(c2ccc(F)cc2)c2ccc(F)cc2)CC1  remaining activity (enzyme activity; inhibitor; 0.5 µM): 91.7%
CN1CC(Oc2cnc(C#N)cc2-c2ccn3nc(NC(=O)C4CC4)cc3c2)C1  inhibition (enzyme activity; inhibitor; 1 µM): -5%
Nc1ncnc2occ(-c3ccc(NC(=O)Nc4cc(C(F)(F)F)ccc4F)cc3)c12  remaining signal (cell-free assay; 20 µM): 21%
N#CCCc1ccc2c(c1)-c1[nH]c3ccc([N+](=O)[O-])cc3c1CC(=O)N2  remaining signal (cell-free assay; 0.5 µM): 95.5%
Cc1sc(C(=O)NC2COC2)cc1-n1cc(NC(=O)Nc2c(F)cccc2Cl)cn1  remaining activity (enzyme activity; inhibitor; 10 µM): 86.6%
Cc1[nH]c(/C=C2\C(=O)Nc3ccc(F)cc32)c(C)c1C(=O)N[C@H]1CCN(C(=O)N(C)C)C1  remaining activity (enzyme activity; inhibitor; 1 µM): 43%
CNC(=O)c1cc(Oc2ccc(NC(=O)Nc3ccc(Cl)c(C(F)(F)F)c3)cc2)ccn1  inhibition (enzyme activity; inhibitor; 0.3 µM): 3%
O=C(O)c1ccc2c3c1cccc3c(=O)n1c3ccccc3nc21  remaining activity (enzyme activity; inhibitor; 0.5 µM): 94.3%
CNC(=O)Nc1ccc2c(c1)[C@@]1(CC2)OC(=O)N(CC(=O)N(Cc2ccc(F)cc2)[C@@H](C)C(F)(F)F)C1=O  remaining binding (cell-free assay; competition with immobilised ligand; 1 µM): 67%
O=c1cc(-c2cccc3c2Sc2ccccc2S3)oc(N2CCOCC2)c1  remaining activity (enzyme activity; inhibitor; 0.5 µM): 106%
COc1cc2ncnc(Nc3ccc(Oc4ccccc4)c(C)c3C)c2cc1OC  inhibition (enzyme activity; inhibitor; 1 µM): -3%
CCCOc1ccc([C@H]2[C@H](C(=O)O)[C@@H](c3ccc4c(c3)OCO4)CN2CC(=O)Nc2c(CC)cccc2CC)cc1  remaining binding (cell-free assay; competition with immobilised ligand; 1 µM): 83%
